{"source": "ChEMBL document CHEMBL1773012", "about": "“Synthesis, spectral, crystal structure and in vitro antimicrobial evaluation of imidazole/benzotriazole substituted piperidin-4-one derivatives” (2011)", "key": {"Aspergillus flavus": {"tested_on": "Aspergillus flavus", "assay": "Antimicrobial activity against Aspergillus flavus ATCC 525 after 72 to 96 hrs by two fold serial dilution method", "assay_type": "functional", "how_it_was_run": "(§1)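 Two-fold serial dilution in Sabouraud dextrose broth. Spores from 24 h to 7-day-old Sabouraud agar slant cultures were suspended in SDB. Compounds and reference drugs were tested at 200, 100, 50, 25, 12.5 and 6.25. Tubes were incubated in a BOD incubator, and MIC was recorded visually after 72–96 h.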"}, "Escherichia coli": {"tested_on": "Escherichia coli", "assay": "Antimicrobial activity against Escherichia coli ATCC 26032 after 24 hrs by two fold serial dilution method", "assay_type": "functional", "conditions": "ATCC 26032, 24 h", "how_it_was_run": "(§2)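 Nutrient broth two-fold serial dilution. Inoculum was seeded NB prepared from 24 h nutrient-agar cultures grown at 37 ± 1 °C and adjusted with sterile saline to 1×10⁴–10⁵ CFU. Compounds and reference drugs were tested at 200, 100, 50, 25, 12.5 and 6.25. Tubes were incubated in a BOD incubator, and MIC was read visually after 24 h.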"}, "Bacillus subtilis": {"tested_on": "Bacillus subtilis", "assay": "Antimicrobial activity against Bacillus subtilis ATCC 530 after 24 hrs by two fold serial dilution method", "assay_type": "functional", "how_it_was_run": "as §2"}, "Klebsiella pneumoniae": {"tested_on": "Klebsiella pneumoniae", "assay": "Antimicrobial activity against Klebsiella pneumoniae ATCC 16425 after 24 hrs by two fold serial dilution method", "assay_type": "functional", "how_it_was_run": "as §2"}, "Candida albicans": {"tested_on": "Candida albicans", "assay": "Antimicrobial activity against Candida albicans ATCC 3430 by two fold serial dilution method", "assay_type": "functional", "how_it_was_run": "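Sabouraud dextrose broth two-fold serial dilution. Cells or spores from 24 h to 7-day-old Sabouraud agar slant cultures were suspended in SDB. Test and reference agents were tested at 200, 100, 50, 25, 12.5 and 6.25. Tubes were incubated in a BOD incubator, with MIC read by visual observation.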"}, "Aspergillus niger": {"tested_on": "Aspergillus niger", "assay": "Antimicrobial activity against Aspergillus niger ATCC 635 after 72 to 96 hrs by two fold serial dilution method", "assay_type": "functional", "how_it_was_run": "as §1"}, "Cryptococcus neoformans": {"tested_on": "Cryptococcus neoformans", "assay": "Antimicrobial activity against Cryptococcus neoformans ATCC 3235 after 72 to 96 hrs by two fold serial dilution method", "assay_type": "functional", "how_it_was_run": "as §1"}, "Rhizopus": {"tested_on": "Rhizopus", "assay": "Antimicrobial activity against Rhizopus sp. ATCC 2842 after 72 to 96 hrs by two fold serial dilution method", "assay_type": "functional", "how_it_was_run": "as §1"}, "Staphylococcus aureus": {"tested_on": "Staphylococcus aureus", "assay": "Antimicrobial activity against Staphylococcus aureus ATCC 25930 after 24 hrs by two fold serial dilution method", "assay_type": "functional", "how_it_was_run": "as §2"}, "Salmonella typhi": {"tested_on": "Salmonella typhi", "assay": "Antimicrobial activity against Salmonella typhi ATCC 25021 after 24 hrs by two fold serial dilution method", "assay_type": "functional, Salmonella enterica subsp. enterica serovar Typhi", "conditions": "Salmonella enterica, ATCC 25021, 24 h", "how_it_was_run": "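Two-fold serial dilution in nutrient broth. Seeded broth was made from 24 h bacterial cultures on nutrient agar grown at 37 ± 1 °C, and the suspension was adjusted with sterile saline to 1×10⁴–10⁵ CFU. Compounds and reference drugs were tested at 200, 100, 50, 25, 12.5 and 6.25. Tubes were incubated in a BOD incubator, and the MIC was read visually after 24 h.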"}}, "note": "Activity calls are given as the source filed them. No cut-off for these calls is given here.", "data": [{"compound": "CC1C(=O)CC(c2ccccc2)N(C(=O)Cn2ccnc2)C1c1ccccc1", "note": "(centres undefined)", "values": [{"measurement": "MIC", "setting": "Aspergillus flavus", "result": 100, "unit": "µg/mL"}, {"measurement": "MIC", "setting": "Escherichia coli", "result": 100, "unit": "µg/mL"}, {"measurement": "MIC", "setting": "Bacillus subtilis; ATCC 530, 24 h", "result": 25, "unit": "µg/mL"}, {"measurement": "MIC", "setting": "Klebsiella pneumoniae; ATCC 16425, 24 h", "result": 50, "unit": "µg/mL"}, {"measurement": "MIC", "setting": "Candida albicans", "result": 100, "unit": "µg/mL"}, {"measurement": "MIC", "setting": "Aspergillus niger", "result": 200, "unit": "µg/mL"}, {"measurement": "MIC", "setting": "Cryptococcus neoformans", "result": 100, "unit": "µg/mL"}, {"measurement": "MIC", "setting": "Rhizopus", "result": 100, "unit": "µg/mL"}, {"measurement": "MIC", "setting": "Staphylococcus aureus; ATCC 25930, 24 h", "result": 100, "unit": "µg/mL"}, {"measurement": "MIC", "setting": "Salmonella typhi", "result": 200, "unit": "µg/mL"}]}, {"compound": "COc1ccc(C2C(C)C(=O)C(C)C(c3ccc(OC)cc3)N2C(=O)Cn2ccnc2)cc1", "note": "(centres undefined)", "values": [{"measurement": "MIC", "setting": "Aspergillus flavus", "result": 100, "unit": "µg/mL"}, {"measurement": "MIC", "setting": "Escherichia coli", "result": 25, "unit": "µg/mL"}, {"measurement": "MIC", "setting": "Bacillus subtilis; ATCC 530, 24 h", "result": 50, "unit": "µg/mL"}, {"measurement": "MIC", "setting": "Klebsiella pneumoniae; ATCC 16425, 24 h", "result": 200, "unit": "µg/mL"}, {"measurement": "MIC", "setting": "Candida albicans", "result": 6.25, "unit": "µg/mL"}, {"measurement": "MIC", "setting": "Aspergillus niger", "result": "inactive"}, {"measurement": "MIC", "setting": "Cryptococcus neoformans", "result": 50, "unit": "µg/mL"}, {"measurement": "MIC", "setting": "Rhizopus", "result": 100, "unit": "µg/mL"}, {"measurement": "MIC", "setting": "Staphylococcus aureus; ATCC 25930, 24 h", "result": 100, "unit": "µg/mL"}, {"measurement": "MIC", "setting": "Salmonella typhi", "result": 100, "unit": "µg/mL"}]}, {"compound": "CC(C)C1C(=O)CC(c2ccccc2)N(C(=O)Cn2ccnc2)C1c1ccccc1", "note": "(centres undefined)", "values": [{"measurement": "MIC", "setting": "Aspergillus flavus", "result": 100, "unit": "µg/mL"}, {"measurement": "MIC", "setting": "Escherichia coli", "result": 100, "unit": "µg/mL"}, {"measurement": "MIC", "setting": "Bacillus subtilis; ATCC 530, 24 h", "result": 12.5, "unit": "µg/mL"}, {"measurement": "MIC", "setting": "Klebsiella pneumoniae", "result": "inactive"}, {"measurement": "MIC", "setting": "Candida albicans", "result": 100, "unit": "µg/mL"}, {"measurement": "MIC", "setting": "Aspergillus niger", "result": 12.5, "unit": "µg/mL"}, {"measurement": "MIC", "setting": "Cryptococcus neoformans", "result": 25, "unit": "µg/mL"}, {"measurement": "MIC", "setting": "Rhizopus", "result": 50, "unit": "µg/mL"}, {"measurement": "MIC", "setting": "Staphylococcus aureus; ATCC 25930, 24 h", "result": 100, "unit": "µg/mL"}, {"measurement": "MIC", "setting": "Salmonella typhi", "result": 25, "unit": "µg/mL"}]}, {"compound": "CC1C(=O)C(C)C(c2ccccc2)N(C(=O)Cn2ccnc2)C1c1ccccc1", "note": "(centres undefined)", "values": [{"measurement": "MIC", "setting": "Aspergillus flavus", "result": 100, "unit": "µg/mL"}, {"measurement": "MIC", "setting": "Escherichia coli", "result": 6.25, "unit": "µg/mL"}, {"measurement": "MIC", "setting": "Bacillus subtilis; ATCC 530, 24 h", "result": 100, "unit": "µg/mL"}, {"measurement": "MIC", "setting": "Klebsiella pneumoniae; ATCC 16425, 24 h", "result": 100, "unit": "µg/mL"}, {"measurement": "MIC", "setting": "Candida albicans", "result": "inactive"}, {"measurement": "MIC", "setting": "Aspergillus niger", "result": 100, "unit": "µg/mL"}, {"measurement": "MIC", "setting": "Cryptococcus neoformans", "result": 100, "unit": "µg/mL"}, {"measurement": "MIC", "setting": "Rhizopus", "result": 200, "unit": "µg/mL"}, {"measurement": "MIC", "setting": "Staphylococcus aureus", "result": "inactive"}, {"measurement": "MIC", "setting": "Salmonella typhi", "result": 100, "unit": "µg/mL"}]}, {"compound": "C[C@@H]1[C@H](O)[C@@H](C)/C=C/C=C/C=C/C=C/C=C/C=C/C=C/[C@H](O[C@@H]2O[C@H](C)[C@@H](O)[C@H](N)[C@@H]2O)C[C@@H]2O[C@](O)(C[C@@H](O)C[C@@H](O)[C@H](O)CC[C@@H](O)C[C@@H](O)CC(=O)O[C@H]1C)C[C@H](O)[C@H]2C(=O)O", "note": "[AMPHOTERICIN B]", "values": [{"measurement": "MIC", "setting": "Aspergillus flavus", "result": 50, "unit": "µg/mL"}, {"measurement": "MIC", "setting": "Candida albicans", "result": 25, "unit": "µg/mL"}, {"measurement": "MIC", "setting": "Aspergillus niger", "result": 50, "unit": "µg/mL"}, {"measurement": "MIC", "setting": "Cryptococcus neoformans", "result": 25, "unit": "µg/mL"}, {"measurement": "MIC", "setting": "Rhizopus", "result": 25, "unit": "µg/mL"}]}, {"compound": "CC1C(=O)C(C)C(c2cccc(F)c2)N(C(=O)Cn2ccnc2)C1c1cccc(F)c1", "note": "(centres undefined)", "values": [{"measurement": "MIC", "setting": "Aspergillus flavus", "result": "inactive"}, {"measurement": "MIC", "setting": "Escherichia coli", "result": 200, "unit": "µg/mL"}, {"measurement": "MIC", "setting": "Bacillus subtilis", "result": "inactive"}, {"measurement": "MIC", "setting": "Klebsiella pneumoniae; ATCC 16425, 24 h", "result": 200, "unit": "µg/mL"}, {"measurement": "MIC", "setting": "Candida albicans", "result": 50, "unit": "µg/mL"}, {"measurement": "MIC", "setting": "Aspergillus niger", "result": 100, "unit": "µg/mL"}, {"measurement": "MIC", "setting": "Cryptococcus neoformans", "result": 6.25, "unit": "µg/mL"}, {"measurement": "MIC", "setting": "Rhizopus", "result": 25, "unit": "µg/mL"}, {"measurement": "MIC", "setting": "Staphylococcus aureus; ATCC 25930, 24 h", "result": 50, "unit": "µg/mL"}, {"measurement": "MIC", "setting": "Salmonella typhi", "result": 50, "unit": "µg/mL"}]}, {"compound": "CCC1C(=O)CC(c2ccccc2)N(C(=O)Cn2ccnc2)C1c1ccccc1", "note": "(centres undefined)", "values": [{"measurement": "MIC", "setting": "Aspergillus flavus", "result": 200, "unit": "µg/mL"}, {"measurement": "MIC", "setting": "Escherichia coli", "result": 50, "unit": "µg/mL"}, {"measurement": "MIC", "setting": "Bacillus subtilis", "result": "inactive"}, {"measurement": "MIC", "setting": "Klebsiella pneumoniae; ATCC 16425, 24 h", "result": 100, "unit": "µg/mL"}, {"measurement": "MIC", "setting": "Candida albicans", "result": 200, "unit": "µg/mL"}, {"measurement": "MIC", "setting": "Aspergillus niger", "result": "inactive"}, {"measurement": "MIC", "setting": "Cryptococcus neoformans", "result": 50, "unit": "µg/mL"}, {"measurement": "MIC", "setting": "Rhizopus", "result": 100, "unit": "µg/mL"}, {"measurement": "MIC", "setting": "Staphylococcus aureus; ATCC 25930, 24 h", "result": 200, "unit": "µg/mL"}, {"measurement": "MIC", "setting": "Salmonella typhi", "result": 200, "unit": "µg/mL"}]}, {"compound": "CN[C@@H]1[C@H](O[C@H]2[C@H](O[C@H]3[C@H](O)[C@@H](O)[C@H](N=C(N)N)[C@@H](O)[C@@H]3N=C(N)N)O[C@@H](C)[C@]2(O)C=O)O[C@@H](CO)[C@H](O)[C@H]1O", "note": "[STREPTOMYCIN]", "values": [{"measurement": "MIC", "setting": "Escherichia coli", "result": 12.5, "unit": "µg/mL"}, {"measurement": "MIC", "setting": "Bacillus subtilis; ATCC 530, 24 h", "result": 12.5, "unit": "µg/mL"}, {"measurement": "MIC", "setting": "Klebsiella pneumoniae; ATCC 16425, 24 h", "result": 25, "unit": "µg/mL"}, {"measurement": "MIC", "setting": "Staphylococcus aureus; ATCC 25930, 24 h", "result": 50, "unit": "µg/mL"}, {"measurement": "MIC", "setting": "Salmonella typhi", "result": 50, "unit": "µg/mL"}]}, {"compound": "CC1C(=O)C(C)C(c2cccc(F)c2)N(C(=O)Cn2nnc3ccccc32)C1c1cccc(F)c1", "note": "(centres undefined)", "values": [{"measurement": "MIC", "setting": "Aspergillus flavus", "result": 200, "unit": "µg/mL"}, {"measurement": "MIC", "setting": "Escherichia coli", "result": 50, "unit": "µg/mL"}, {"measurement": "MIC", "setting": "Bacillus subtilis; ATCC 530, 24 h", "result": 25, "unit": "µg/mL"}, {"measurement": "MIC", "setting": "Klebsiella pneumoniae; ATCC 16425, 24 h", "result": 25, "unit": "µg/mL"}, {"measurement": "MIC", "setting": "Candida albicans", "result": "inactive"}, {"measurement": "MIC", "setting": "Aspergillus niger", "result": 200, "unit": "µg/mL"}, {"measurement": "MIC", "setting": "Cryptococcus neoformans", "result": 100, "unit": "µg/mL"}, {"measurement": "MIC", "setting": "Rhizopus", "result": 100, "unit": "µg/mL"}, {"measurement": "MIC", "setting": "Staphylococcus aureus; ATCC 25930, 24 h", "result": 50, "unit": "µg/mL"}]}]}
